The list is not random: actives were taken first. Their share in the collection is about 1.8%.
SENP1 FRET inh: inhibitors of human SENP1 SUMO protease catalytic domain. Q9P0U3. recombinant SENP1 catalytic domain, CyPet-SUMO1-YPet FRET cleavage. inhibition, % at 10 µM. 0.21% of 360,000 active. AID 624204;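 active = inhibition at least 30% at 10 µM, raw YFP signal under a set limit, fluorescence ratio 0.5 to 1.5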
Target sequence (Q9P0U3 419-644 limits assumed): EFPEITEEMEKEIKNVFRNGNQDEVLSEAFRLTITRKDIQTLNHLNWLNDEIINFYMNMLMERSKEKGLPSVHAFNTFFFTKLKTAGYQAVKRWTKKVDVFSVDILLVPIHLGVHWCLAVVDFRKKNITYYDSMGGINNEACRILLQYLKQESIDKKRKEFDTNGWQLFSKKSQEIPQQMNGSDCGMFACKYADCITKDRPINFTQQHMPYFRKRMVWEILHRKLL
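Test system: recombinant human SENP1 catalytic domain, His6-tagged / Medium: pH 8 Tris buffer with EDTA, NaCl, BME, BSA, NP40, catalase / Also added: SUMO1 FRET substrate flanked by Cypet and Ypet, 25 nM / Times: 50 min reaction at room temperature / Signal: FRET, CFP and YFP emission / Control set: no-enzyme low control and enzyme-plus-DMSO high control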
Rpn11 inh: blocks the human proteasome subunit Rpn11; O00487; human 26S proteasome, Ub4-pepOG fluorescence polarization; 20S core pre-blocked with epoxomicin; calls only at 20 µM; 0.59% of 360,000 active; AID 588493;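 active = inhibition at 20 µM, scaled to each plate's controls, above about 33%, limit read from the data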
CSN deneddyl inh: blocks human CSN-mediated cullin deneddylation; Q92905; Purified CSN, SCF-Nedd8-OG deneddylation, fluorescence polarization; inhibition, % at 12.5 µM; 0.38% of 360,000 active; AID 651999;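 active = pattern-corrected inhibition above about 35%, with an unprinted fluorescence ratio check between 0.5 and 1.5, limit read from the data, passing the limit was not always enough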
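Assay system: HEK293T-derived human Csn5 enzyme; quantity: 0.24 nM enzyme; medium: Tris/NaCl/DTT buffer, pH 7.5; also added: substrate SCFSkp2-Nedd8OG, 10 nM; doses: 12.5 µM compound; schedule: 90 min reaction at room temperature; signal: FP; read-out: % inhibition of substrate cleavage by Csn5; benchmarks: substrate-only high control, full reaction low control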
TPT1 inh: inhibitors of Candida albicans tRNA 2'-phosphotransferase TPT1; recombinant caTPT1, FP RNA substrate dephosphorylation; inhibition, % at 5 µM; 0.81% of 300,000 active; AID 1962;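 active = inhibition above the mean of all tested compounds plus 3 SD, set per screening campaign, cut at about 24% in these data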
UBC9 SUMO inh: inhibitors of human SUMOylation (UBC9). P63279. HTRF SUMOylation assay, SAE1/SAE2 + UBC9, in vitro. inhibition, % at 35 µM. 0.36% of 290,000 active. AID 2006; in the data active = inhibition above about 50%, passing the limit was not always enough
Target sequence (P63279 whole entry, looked up): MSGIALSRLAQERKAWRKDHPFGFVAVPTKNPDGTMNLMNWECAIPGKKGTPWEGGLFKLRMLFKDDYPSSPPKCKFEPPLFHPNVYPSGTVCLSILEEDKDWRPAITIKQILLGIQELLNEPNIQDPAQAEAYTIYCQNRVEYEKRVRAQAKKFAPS
HNF4A DNA FP: change in binding of human HNF4 alpha to DNA; HNF4a-FITC DNA binding, fluorescence polarization, 1 h; activity change, % at 10 µM; 0.3% of 360,000 active; in the data active = activity change above about 30%, passing the limit was not always enough
Hits are given with their value; i = inactive; nt = not tested or not shown; + = active, no number.

SMILES	SENP1 FRET inh	Rpn11 inh	CSN deneddyl inh	TPT1 inh	UBC9 SUMO inh	HNF4A DNA FP
Cc1[nH]n(-c2ncc(-c3ccc(Cl)cc3)s2)c(=O)c1C(c1ccc(Cl)cc1)C(C#N)C#N (stereo not given)	i	i	i	i	70	i
Cc1cccn2cc(-c3ccc(NC(=O)Cc4ccccc4)cc3)nc12	i	i	i	i	i	40.1
CC[C@H](C)/C=C/C1=CC2=C(Cl)C(=O)[C@@]3(C)OC(=O)C(C(=O)[C@H](C)[C@@H](C)O)=C3C2=CO1	i	i	49	i	nt	i
Nc1ccccc1Nc1cc(-c2ccccc2)nn1-c1cccc(Cl)c1	i	i	i	i	i	i
COc1ccc(/C=C\c2onc(C)c2S(=O)(=O)N2CCC(C(=O)NCc3ccco3)CC2)cc1	i	i	i	i	i	i
CC1CCN(c2c(NCc3ccc(C(=O)NCCc4ccc(Cl)cc4)cc3)c(=O)c2=O)CC1	i	i	i	i	i	i
O=C(Nc1ccc(O)cc1)c1cc(S(=O)(=O)N2CCCC2)ccc1Cl	i	i	i	i	i	i
O=C(CC1Nc2ccccc2NC1=O)Nc1cc(Cl)cc(Cl)c1 (stereo not given)	i	i	i	i	i	i
Cc1ccc(O)c(-c2cc(C(=O)Nc3ccc(S(=O)(=O)Nc4nccc(C)n4)cc3)[nH]n2)c1	i	i	i	i	i	i
CCN(CC)S(=O)(=O)c1cccc(C(=O)N/N=C/c2ccc(O)c(O)c2O)c1	i	i	i	i	50	i
O=C(COC(=O)c1ccc(Cl)c(S(=O)(=O)N2CCN(c3ccc(F)cc3)CC2)c1)Nc1cccc(Cl)c1	i	i	i	i	i	i
COc1ccc2c(CN3CCN(c4ccccc4OC)CC3)cc(=O)oc2c1	i	i	74	nt	nt	i
Cc1cccc(C(=O)NCCNc2nc3cc(C)c(C)cc3cc2C)c1	i	i	i	i	i	60
N=C1/C(=C/c2cccn2Cc2ccc(Cl)cc2)C(=O)N=C2SC=CN12	i	i	i	i	50	i
O=C(OCc1nc2ccccc2[n+]([O-])c1C(=O)c1ccccc1)c1cccnc1	i	i	i	i	i	i
CS(=O)(=O)c1ccc(Nc2nc(C(N)CCc3ccccc3)cs2)cc1 (stereo not given)	i	i	i	nt	nt	i
CCN(CC)CCNc1ccc(C)c2sc3ccc(O)cc3c(=O)c12	39	i	i	nt	nt	i
C/C(=C/C(=O)NCc1ccccc1)C(=O)O	i	i	i	i	52.5	i
Cc1ccc(NC(=O)CN2C(=O)NC(C)(C)C2=O)cc1S(=O)(=O)N1CCCCCC1	i	i	i	nt	nt	33
CC(=O)N1CCc2c(sc(NC(=O)C3CC3)c2-c2nc3ccccc3s2)C1	i	nt	44.3	i	i	34.7
COc1ccccc1N1CC(C(=O)Nc2cc(C(F)(F)F)ccc2N2CCCC2)CC1=O (stereo not given)	i	i	i	i	nt	i
COc1ccc(-c2csc(NC(=O)c3ccccc3NS(=O)(=O)c3ccc(F)c(F)c3)n2)cc1	i	i	i	i	67	i
COc1ccc(-c2nc3ccc([N+](=O)[O-])cc3[nH]2)cc1	i	i	i	i	54.8	i
CC(NS(=O)(=O)c1ccc(F)cc1)C(c1cccs1)N1CCOCC1 (stereo not given)	i	i	i	i	i	i
